Assay results taken from ChEMBL document CHEMBL2093137, “WHO-TDR NTD Screening”.
Values after ≈ are worked out from the molar mass of the structure shown.

Experiments:
[1] = WHO-TDR: Cytotoxicity; format: toxicity, cell-based; conditions: human, MRC5 cells
Plasmodium falciparum K1 = test: WHO-TDR: Malaria; format: functional, organism-based, Homo sapiens; conditions: Erythrocyte
In short: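 Life Chemicals supplied the diverse library of 10,000 compounds, which had been filtered for drug-likeness and reactive groups. Each was screened against the K1 strain of Plasmodium falciparum at its intra-erythrocytic stage in human red blood cells, using previously published standard procedures and a reference drug as positive control. The table reports IC50 for antiplasmodial potency.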

Trypanosoma cruzi = test: WHO-TDR: Chagas disease; format: functional, organism-based, Homo sapiens; conditions: MRC5
In short: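 Whole-organism screen of a 10,000-compound diverse library from Life Chemicals, filtered for drug-likeness and reactive groups, against intracellular amastigotes of Trypanosoma cruzi Tulahuen CL2 beta-galactosidase strain grown in MRC-5SV2 human lung fibroblast host cells. The assay followed previously published standard procedures, with a reference drug as positive control. Antiparasitic potency is reported as IC50.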

[2] = test system: Trypanosoma brucei brucei; test: WHO-TDR: Human African Trypanosomiasis (HAT); format: functional, organism-based; conditions: Squib-427
In short: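 Following previously published standard procedures, with reference drugs as positive controls, a whole-organism assay was run against bloodstream-form Trypanosoma brucei, Squib 427 strain. The compounds, 10,000 in all, came from a diverse Life Chemicals library filtered for drug-likeness and reactive groups. Reported values are IC50 for antiparasitic potency.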

Leishmania infantum = test: WHO-TDR: Leishmaniasis; format: functional, organism-based, Mus musculus; conditions: Macrophage
In short: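 IC50 values describe antiparasitic potency in this whole-organism screen. Leishmania infantum MHOM/MA(BE)/67 amastigotes were tested inside murine peritoneal macrophages against a 10,000-compound diverse Life Chemicals library. A reference drug served as positive control.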

Schistosoma mansoni = test: WHO-TDR: Schistosomiasis; format: functional; set-up: concentration or dose not given beside the values
In short: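 Activity appears as percent inhibition and as IC50. The underlying screen tested a diverse library of 10,000 compounds, supplied by Life Chemicals, on whole larval and/or adult worms of the Puerto Rican strain of Schistosoma mansoni.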

Onchocerca ochengi = test: WHO-TDR: Onchocerciasis; format: functional; set-up: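 at 12.5 µM on microfilariae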
In short: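 Following previously published standard procedures, with reference drugs as positive controls, a diverse Life Chemicals library was tested on whole Onchocerca ochengi or Onchocerca lienalis microfilariae. The library held 10,000 compounds filtered for drug-likeness and reactive groups. Activity is recorded both as percent inhibition and as IC50.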

Brugia malayi = test: WHO-TDR: Lymphatic Filariasis; format: functional; set-up: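 tested at 10 µM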
In short: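 Following previously published standard procedures, compounds were tested on whole Brugia malayi microfilariae, with reference drugs as positive controls. They came from a diverse Life Chemicals collection of 10,000 compounds filtered for drug-likeness and reactive groups. Results appear as percent inhibition and as IC50.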

Cc1ccc(C)c2sc(N(CCCn3ccnc3)C(=O)COc3ccccc3)nc12
IC50 [1]: 5.31 µg/mL (≈ 12.6 µM)
IC50 (Plasmodium falciparum K1): 2.34 µg/mL (≈ 5.56 µM)
IC50 (Trypanosoma cruzi): 1.14 µg/mL (≈ 2.71 µM)
IC50 [2]: 4.44 µg/mL (≈ 10.6 µM)
IC50 (Leishmania infantum): 9.34 µg/mL (≈ 22.2 µM)
% Inhibition (Schistosoma mansoni): 0%
% Inhibition (Onchocerca ochengi): 100%
% Inhibition (Brugia malayi): 0%

CN(C)C(CNS(=O)(=O)c1ccc(Cl)s1)c1ccc(F)cc1 (stereo unspecified)
IC50 [1]: > 10.9 µg/mL
IC50 (Plasmodium falciparum K1): > 10.9 µg/mL
IC50 (Trypanosoma cruzi): > 10.9 µg/mL
IC50 [2]: 3.44 µg/mL (≈ 9.49 µM)
IC50 (Leishmania infantum): > 10.9 µg/mL
% Inhibition (Schistosoma mansoni): 0%
% Inhibition (Onchocerca ochengi): 100%
% Inhibition (Brugia malayi): 0%

O=C(c1ccc(F)cc1F)N1CCN(c2ccc(-c3cccnc3)nn2)CC1
IC50 [1]: > 11.4 µg/mL
IC50 (Plasmodium falciparum K1): > 11.4 µg/mL
IC50 (Trypanosoma cruzi): > 11.4 µg/mL
IC50 [2]: > 11.4 µg/mL
IC50 (Leishmania infantum): 0.37 µg/mL (≈ 0.97 µM)
% Inhibition (Schistosoma mansoni): 0%
% Inhibition (Onchocerca ochengi): 0%
% Inhibition (Brugia malayi): 33.33%

O=C(Nc1nnc(Cc2cccs2)o1)c1cc(Cl)sc1Cl
IC50 [1]: 0.967 µg/mL (≈ 2.68 µM)
IC50 (Plasmodium falciparum K1): > 10.8 µg/mL
IC50 (Trypanosoma cruzi): 0.632 µg/mL (≈ 1.75 µM)
IC50 [2]: 0.342 µg/mL (≈ 0.949 µM)
IC50 (Leishmania infantum): > 10.8 µg/mL
% Inhibition (Schistosoma mansoni): 0%
% Inhibition (Onchocerca ochengi): 0%
% Inhibition (Brugia malayi): 0%

COc1cccc(C(=O)N2CCN(c3ccc(-c4ccccn4)nn3)CC2)c1OC
IC50 [1]: 5.68 µg/mL (≈ 14 µM)
IC50 (Plasmodium falciparum K1): 0.548 µg/mL (≈ 1.35 µM)
IC50 (Trypanosoma cruzi): 0.421 µg/mL (≈ 1.04 µM)
IC50 [2]: 3.85 µg/mL (≈ 9.49 µM)
IC50 (Leishmania infantum): 1.81 µg/mL (≈ 4.46 µM)
% Inhibition (Schistosoma mansoni): 33.3%
% Inhibition (Onchocerca ochengi): 100%
% Inhibition (Brugia malayi): 33.33%

Cc1ccnc(Nc2ccc(NCCNS(=O)(=O)c3cccc(Cl)c3)nn2)c1
IC50 [1]: > 12.6 µg/mL
IC50 (Plasmodium falciparum K1): > 12.6 µg/mL
IC50 (Trypanosoma cruzi): > 12.6 µg/mL
IC50 [2]: 4.02 µg/mL (≈ 9.6 µM)
IC50 (Leishmania infantum): > 12.6 µg/mL
% Inhibition (Schistosoma mansoni): 0%
% Inhibition (Onchocerca ochengi): 100%
% Inhibition (Brugia malayi): 0%

CS(=O)(=O)c1ccccc1C(=O)Nc1nc(-c2cc3ccccc3o2)cs1
IC50 [1]: 5.25 µg/mL (≈ 13.2 µM)
IC50 (Plasmodium falciparum K1): > 12 µg/mL
IC50 (Trypanosoma cruzi): 4.3 µg/mL (≈ 10.8 µM)
IC50 [2]: 4.02 µg/mL (≈ 10.1 µM)
IC50 (Leishmania infantum): > 12 µg/mL
% Inhibition (Schistosoma mansoni): 0%
% Inhibition (Onchocerca ochengi): 100%
% Inhibition (Brugia malayi): 0%

COc1ccc(-c2ccc(N3CCN(C(=O)c4c(F)cccc4F)CC3)nn2)cc1OC
IC50 [1]: > 13.2 µg/mL
IC50 (Plasmodium falciparum K1): > 13.2 µg/mL
IC50 (Trypanosoma cruzi): > 13.2 µg/mL
IC50 [2]: > 13.2 µg/mL
IC50 (Leishmania infantum): 0.428 µg/mL (≈ 0.972 µM)
% Inhibition (Schistosoma mansoni): 8.3%
% Inhibition (Onchocerca ochengi): 0%
% Inhibition (Brugia malayi): 0%

COc1cccc(-c2cc(CC(=O)NCCC(C)C)no2)c1
IC50 [1]: > 9.07 µg/mL
IC50 (Plasmodium falciparum K1): > 9.07 µg/mL
IC50 (Trypanosoma cruzi): > 9.07 µg/mL
IC50 [2]: > 9.07 µg/mL
IC50 (Leishmania infantum): > 9.07 µg/mL
% Inhibition (Schistosoma mansoni): 0%
% Inhibition (Onchocerca ochengi): 100%
% Inhibition (Brugia malayi): 0%

O=S(=O)(CCCOc1ccc(F)cc1)NC1CCN(Cc2ccccc2)CC1
IC50 [1]: > 12.2 µg/mL
IC50 (Plasmodium falciparum K1): > 12.2 µg/mL
IC50 (Trypanosoma cruzi): > 12.2 µg/mL
IC50 [2]: 3.86 µg/mL (≈ 9.49 µM)
IC50 (Leishmania infantum): > 12.2 µg/mL
% Inhibition (Schistosoma mansoni): 50%
% Inhibition (Onchocerca ochengi): 100%
% Inhibition (Brugia malayi): 0%

Cc1ccc(Cn2c(CO)cnc2SCC(=O)Nc2cccc3ccccc23)cc1
IC50 [1]: > 12.5 µg/mL
IC50 (Plasmodium falciparum K1): > 12.5 µg/mL
IC50 (Trypanosoma cruzi): > 12.5 µg/mL
IC50 [2]: > 12.5 µg/mL
IC50 (Leishmania infantum): > 12.5 µg/mL
% Inhibition (Schistosoma mansoni): 0%
% Inhibition (Onchocerca ochengi): 100%
% Inhibition (Brugia malayi): 25%

O=C(c1ccc(C(F)(F)F)cc1)N1CCN(c2ccc(Nc3cccnc3)nn2)CC1
IC50 [1]: 7.94 µg/mL (≈ 18.5 µM)
IC50 (Plasmodium falciparum K1): > 12.9 µg/mL
IC50 (Trypanosoma cruzi): 3.43 µg/mL (≈ 8.02 µM)
IC50 [2]: > 12.9 µg/mL
IC50 (Leishmania infantum): > 12.9 µg/mL
% Inhibition (Schistosoma mansoni): 0%
% Inhibition (Onchocerca ochengi): 100%
% Inhibition (Brugia malayi): 25%

O=C(Nc1ccccc1)N1CCN(c2ccc(Nc3ccccn3)nn2)CC1
IC50 [1]: 11.3 µg/mL (≈ 30 µM)
IC50 (Plasmodium falciparum K1): > 11.3 µg/mL
IC50 (Trypanosoma cruzi): > 11.3 µg/mL
IC50 [2]: > 11.3 µg/mL
IC50 (Leishmania infantum): > 11.3 µg/mL
% Inhibition (Schistosoma mansoni): 0%
% Inhibition (Onchocerca ochengi): 100%
% Inhibition (Brugia malayi): 0%

CC(C)(C)n1ncc2c(=O)n(CCC(=O)NCc3ccccc3Cl)cnc21
IC50 [1]: > 11.6 µg/mL
IC50 (Plasmodium falciparum K1): > 11.6 µg/mL
IC50 (Trypanosoma cruzi): > 11.6 µg/mL
IC50 [2]: > 11.6 µg/mL
IC50 (Leishmania infantum): > 11.6 µg/mL
% Inhibition (Schistosoma mansoni): 100%
% Inhibition (Onchocerca ochengi): 0%
% Inhibition (Brugia malayi): 20%

O=S(=O)(NCC(c1cccs1)N1CCOCC1)c1ccc(Cl)s1 (stereo unspecified)
IC50 [1]: > 11.8 µg/mL
IC50 (Plasmodium falciparum K1): > 11.8 µg/mL
IC50 (Trypanosoma cruzi): > 11.8 µg/mL
IC50 [2]: > 11.8 µg/mL
IC50 (Leishmania infantum): > 11.8 µg/mL
% Inhibition (Schistosoma mansoni): 0%
% Inhibition (Onchocerca ochengi): 100%
% Inhibition (Brugia malayi): 0%

O=C(COc1ccc(Cl)cc1)NCCCn1nc(-c2ccc(F)cc2)ccc1=O
IC50 [1]: > 12.5 µg/mL
IC50 (Plasmodium falciparum K1): > 12.5 µg/mL
IC50 (Trypanosoma cruzi): > 12.5 µg/mL
IC50 [2]: > 12.5 µg/mL
IC50 (Leishmania infantum): > 12.5 µg/mL
% Inhibition (Schistosoma mansoni): 16.7%
% Inhibition (Onchocerca ochengi): 100%
% Inhibition (Brugia malayi): 0%

CCOC(=O)c1sc(NC(=O)C2CCCCN2S(C)(=O)=O)cc1C (stereo unspecified)
IC50 [1]: > 11.2 µg/mL
IC50 (Plasmodium falciparum K1): > 11.2 µg/mL
IC50 (Trypanosoma cruzi): 3.69 µg/mL (≈ 9.86 µM)
IC50 [2]: 3.82 µg/mL (≈ 10.2 µM)
IC50 (Leishmania infantum): > 11.2 µg/mL
% Inhibition (Schistosoma mansoni): 0%
% Inhibition (Onchocerca ochengi): 100%
% Inhibition (Brugia malayi): 0%

CSc1cccc(C(=O)N(Cc2cccnc2)c2nc3ccc(S(C)(=O)=O)cc3s2)c1
IC50 [1]: > 14.1 µg/mL
IC50 (Plasmodium falciparum K1): 8.28 µg/mL (≈ 17.6 µM)
IC50 (Trypanosoma cruzi): 0.383 µg/mL (≈ 0.816 µM)
IC50 [2]: > 14.1 µg/mL
IC50 (Leishmania infantum): > 14.1 µg/mL
% Inhibition (Schistosoma mansoni): 0%
% Inhibition (Onchocerca ochengi): 0%
% Inhibition (Brugia malayi): 0%

Cc1cc(-c2nnc(NC(=O)CSc3ccc(F)cc3)o2)nn1C
IC50 [1]: > 10.4 µg/mL
IC50 (Plasmodium falciparum K1): > 10.4 µg/mL
IC50 (Trypanosoma cruzi): > 10.4 µg/mL
IC50 [2]: > 10.4 µg/mL
IC50 (Leishmania infantum): 0.337 µg/mL (≈ 0.97 µM)
% Inhibition (Schistosoma mansoni): 0%
% Inhibition (Onchocerca ochengi): 0%
% Inhibition (Brugia malayi): 33.33%

Cc1ccnc(Nc2ccc(NCCNC(=O)Nc3ccc(F)cc3)nn2)c1
IC50 [1]: > 11.4 µg/mL
IC50 (Plasmodium falciparum K1): > 11.4 µg/mL
IC50 (Trypanosoma cruzi): > 11.4 µg/mL
IC50 [2]: > 11.4 µg/mL
IC50 (Leishmania infantum): > 11.4 µg/mL
% Inhibition (Schistosoma mansoni): 0%
% Inhibition (Onchocerca ochengi): 100%
% Inhibition (Brugia malayi): 0%

Cc1ccccc1OCC(=O)NCCS(=O)(=O)N1CCN(Cc2ccccc2)CC1
IC50 [1]: > 14 µg/mL
IC50 (Plasmodium falciparum K1): > 14 µg/mL
IC50 (Trypanosoma cruzi): > 14 µg/mL
IC50 [2]: > 14 µg/mL
IC50 (Leishmania infantum): > 14 µg/mL
% Inhibition (Schistosoma mansoni): 83.3%
% Inhibition (Onchocerca ochengi): 100%
% Inhibition (Brugia malayi): 20%

CCn1ccnc1N1CCN(C(=O)c2cccc(OC)c2OC)CC1
IC50 [1]: > 11.4 µg/mL
IC50 (Plasmodium falciparum K1): > 11.4 µg/mL
IC50 (Trypanosoma cruzi): > 11.4 µg/mL
IC50 [2]: > 11.4 µg/mL
IC50 (Leishmania infantum): 0.37 µg/mL (≈ 1.07 µM)
% Inhibition (Schistosoma mansoni): 8.3%
% Inhibition (Onchocerca ochengi): 0%
% Inhibition (Brugia malayi): 0%
